Experimental findings from ChEMBL document CHEMBL1157556, “Synthesis and biological screening of a combinatorial library of beta-chlorovinyl chalcones as anticancer, anti-inflammatory and antimicrobial agents” (Bioorg Med Chem, 2010) are described below.

Molecules are shown by their SMILES. ≈ marks a conversion by molar mass, not a printed value.

Data set [1] relates to Staphylococcus aureus. The data set is described as follows: Antibacterial activity against Staphylococcus aureus MTCC 96 after 24 hrs. The following applies: MTCC 96, 24 h. The format is functional. The method in brief:
(§1)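 Agar well diffusion on Mueller Hinton agar seeded with 0.1 mL of a 10⁵ cfu/mL suspension in 0.85% saline. Compounds dissolved in DMSO, final concentrations 25–250 µg/mL, 0.1 mL loaded per 6 mm well. DMSO (1%) control; tetracycline (10 µg/mL) reference. Duplicate plates incubated 24 h at 37 °C. Inhibition zone read in mm. MIC taken as lowest concentration giving complete growth inhibition.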

Data set [2] concerns THP-1. The data set is described as follows: Antiinflammatory activity in human THP1 cells assessed as inhibition of LPS-induced TNFalpha release at 10 uM after 24 hrs by ELISA. The format is functional. To be noted: THP-1, 24 h. The method in brief: (§2)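 THP-1 cells grown in RPMI 1640 with 10% FBS, penicillin and streptomycin, then PMA-differentiated. Compounds in 0.5% DMSO preincubated 30 min at 37 °C before LPS (E. coli 0127:B8) stimulation. TNF-α and IL-6 release measured by kit per the manufacturer (BD Biosciences). Percent inhibition calculated relative to control. Dexamethasone 1 µM as reference.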
For orientation: An ELISA detects its analyte on a solid surface through an enzyme-linked reagent.

Data set [3] has as its system PANC-1. The experiment in a line: Anticancer activity against human PANC1 cells at 10 uM after 48 hrs by propidium iodide fluorescence assay. The format is functional. The method in brief:
(§3)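 Propidium iodide DNA-fluorescence assay. Seeding 3000–7500 cells/well, 24 h recovery at 37 °C in 5% CO₂. Compounds in 0.1% DMSO added to triplicate wells at 10 µM. Flavopiridol 700 nM and gemcitabine 500 nM as reference inhibitors. Plates frozen at −80 °C for 24 h, thawed to room temperature, fluorescence read at excitation 530 nm and emission 620 nm. Percent cytotoxicity calculated.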

The next data set relates to Trichoderma viride. The data set is described as follows: Antifungal activity against Trichoderma viride MTCC 167 at 100 ug/ml after 48 hrs agar diffusion method. The format is functional. To be noted: MTCC 167, 48 h, read-out: IZ. The method in brief:
(§4)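 Fungal spore suspensions in sterile distilled water adjusted to 10⁶ cfu/mL; 0.1 mL spread on Sabouraud dextrose agar. Wells of 6 mm filled with 0.1 mL compound dilution in DMSO. DMSO (1%) control; nystatin (30 µg/mL) reference. Duplicate plates incubated at 28 °C for 48 h. Activity read as inhibition zone diameter in mm.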
A general note: In agar diffusion tests the substance spreads into inoculated agar from a disc or well.

In the next data set the test system is Penicillium chrysogenum. The data set is described as follows: Antifungal activity against Penicillium chrysogenum MTCC 1996 at 100 ug/ml after 48 hrs agar diffusion method. The format is functional. To be noted: MTCC 1996, 48 h, read-out: IZ. The method in brief: as §4
The next data set concerns Candida albicans. The experiment in a line: Antifungal activity against Candida albicans MTCC 227 at 100 ug/ml after 48 hrs agar diffusion method. To be noted: MTCC 227, 48 h, read-out: IZ. The class given is functional. The method in brief:
as §4

Data set [4] deals with Klebsiella pneumoniae. The data set is described as follows: Antibacterial activity against Klebsiella pneumoniae NCIM 2957 at 50 ug/ml after 24 hrs agar diffusion method. The following applies: NCIM 2957, 24 h, read-out: IZ. The class given is functional. The method in brief:
as §1

The subject of data set [5] is Proteus vulgaris. The experiment in a line: Antibacterial activity against Proteus vulgaris MTCC 1771 at 50 ug/ml after 24 hrs agar diffusion method. The format is functional. The following applies: MTCC 1771, 24 h, read-out: IZ. The method in brief: as §1
For data set [6], the system named is NCI-H460. The data set is described as follows: Anticancer activity against human H460 cells at 10 uM after 48 hrs by propidium iodide fluorescence assay. The class given is functional. The method in brief:
as §3

Data set [7] concerns ACHN. The data set is described as follows: Anticancer activity against human ACHN cells at 10 uM after 48 hrs by propidium iodide fluorescence assay. The class given is functional. The method in brief:
as §3

Data set [8] deals with Proteus vulgaris. The data set is described as follows: Antibacterial activity against Proteus vulgaris MTCC 1771 after 24 hrs. To be noted: MTCC 1771, 24 h. The class given is functional. The method in brief:
as §1

Data set [9] deals with Escherichia coli. The experiment in a line: Antibacterial activity against Escherichia coli MTCC 1650 after 24 hrs. The format is functional. To be noted: MTCC 1650, 24 h. The method in brief:
as §1

In data set [10] the test system is HCT-116. The experiment in a line: Anticancer activity against human HCT116 cells at 10 uM after 48 hrs by propidium iodide fluorescence assay. The class given is functional. The method in brief:
as §3

The test system of data set [11] is THP-1. The data set is described as follows: Cytotoxicity against human THP1 cells assessed as CCK8 release at 10 uM after 24 hrs by ELISA. The class given is cell-based. The following applies: thp-1, 24 h. The method in brief: (§5)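 Same THP-1 cytokine-assay cells, with compounds in 0.5% DMSO and LPS stimulation, were scored in parallel for cytotoxicity by CCK-8.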

Data set [12] has as its system Klebsiella pneumoniae. The experiment in a line: Antibacterial activity against Klebsiella pneumoniae NCIM 2957 after 24 hrs. The following applies: NCIM 2957, 24 h. The format is functional. The method in brief: as §1
Data set [13] deals with Bacillus subtilis. The data set is described as follows: Antibacterial activity against Bacillus subtilis MTCC 1789 after 24 hrs. The following applies: MTCC 1789, 24 h. The format is functional. The method in brief:
as §1

In data set [14] the test system is Staphylococcus aureus. The experiment in a line: Antibacterial activity against Staphylococcus aureus MTCC 96 at 50 ug/ml after 24 hrs agar diffusion method. The class given is functional. To be noted: MTCC 96, 24 h, read-out: IZ. The method in brief:
as §1

Data set [15] deals with THP-1. The data set is described as follows: Antiinflammatory activity in human THP1 cells assessed as inhibition of LPS-induced IL6 release at 10 uM after 24 hrs by ELISA. The format is functional. The following applies: THP-1, 24 h. The method in brief: as §2
For data set [16], the system named is Bacillus subtilis. The data set is described as follows: Antibacterial activity against Bacillus subtilis MTCC 1789 at 50 ug/ml after 24 hrs agar diffusion method. The class given is functional. To be noted: MTCC 1789, 24 h, read-out: IZ. The method in brief: as §1
Data set [17] deals with Calu-1. The experiment in a line: Anticancer activity against human Calu1 cells at 10 uM after 48 hrs by propidium iodide fluorescence assay. The class given is functional. The method in brief:
as §3

The test system of data set [18] is Escherichia coli. The data set is described as follows: Antibacterial activity against Escherichia coli MTCC 1650 at 50 ug/ml after 24 hrs agar diffusion method. The format is functional. To be noted: MTCC 1650, 24 h, read-out: IZ. The method in brief:
as §1

For a further data set, the system named is Aspergillus niger. The data set is described as follows: Antifungal activity against Aspergillus niger MTCC 1781 at 100 ug/ml after 48 hrs agar diffusion method. The format is functional. To be noted: MTCC 1781, 48 h, read-out: IZ. The method in brief:
as §4

For a further data set, the system named is Aspergillus flavus. The experiment in a line: Antifungal activity against Aspergillus flavus MTCC 2501 at 100 ug/ml after 48 hrs agar diffusion method. The format is functional. The following applies: MTCC 2501, 48 h, read-out: IZ. The method in brief:
as §4

Data set [19] concerns THP-1. The experiment in a line: Antiinflammatory activity in human THP1 cells assessed as inhibition of LPS-induced TNFalpha release at 1 uM after 24 hrs by ELISA. The format is functional. To be noted: THP-1, 24 h. The method in brief: as §2
Data set [20] has as its system THP-1. The experiment in a line: Cytotoxicity against human THP1 cells assessed as CCK8 release at 1 uM after 24 hrs by ELISA. The format is cell-based. The following applies: thp-1, 24 h. The method in brief:
as §5

Data set [21] concerns THP-1. The data set is described as follows: Antiinflammatory activity in human THP1 cells assessed as inhibition of LPS-induced IL6 release at 1 uM after 24 hrs by ELISA. The class given is functional. To be noted: THP-1, 24 h. The method in brief: as §2
The test system of data set [22] is Calu-1. The experiment in a line: Anticancer activity against human Calu1 cells at 700 nM after 48 hrs by propidium iodide fluorescence assay. The class given is functional. The method in brief: as §3
Data set [23] has as its system HCT-116. The data set is described as follows: Anticancer activity against human HCT116 cells at 700 nM after 48 hrs by propidium iodide fluorescence assay. The format is functional. The method in brief: as §3
Data set [24] concerns PANC-1. The data set is described as follows: Anticancer activity against human PANC1 cells at 700 nM after 48 hrs by propidium iodide fluorescence assay. The class given is functional. The method in brief:
as §3

Data set [25] has as its system ACHN. The experiment in a line: Anticancer activity against human ACHN cells at 700 nM after 48 hrs by propidium iodide fluorescence assay. The class given is functional. The method in brief: as §3
Data set [26] relates to NCI-H460. The experiment in a line: Anticancer activity against human H460 cells at 700 nM after 48 hrs by propidium iodide fluorescence assay. The format is functional. The method in brief: as §3

As to `COc1ccc(C(=O)/C=C/C=C(\Cl)c2cccc(Cl)c2)c(OC)c1`, the MIC against Staphylococcus aureus [1], with Proteus vulgaris [8], in the data set with Escherichia coli [9], with Klebsiella pneumoniae [12] and in the data set with Bacillus subtilis [13] was 50 µg/mL (≈ 138 µM) throughout. Besides, the inhibition (as a rule, the relative decrease from the control value, in per cent) at 10 µM in the data set with THP-1 [2] stood at 0%; with THP-1 [15], 7%. Moreover, the Activity in the data set with PANC-1 [3] was 32%; in the data set with NCI-H460 [6], 31%; in the data set with ACHN [7], 32%; in the data set with HCT-116 [10] it was 37%; in the data set on THP-1 [11] it was 0%; in the data set on Calu-1 [17], 40%. The zone of inhibition at 100 µg/mL worked out at 13 mm in the data set with Trichoderma viride; 10 mm with Penicillium chrysogenum; 10 mm in the data set with Candida albicans; 14 mm in the data set on Aspergillus niger; 15 mm with Aspergillus flavus. Further, the zone of inhibition at 50 µg/mL in the data set on Klebsiella pneumoniae [4] was 16 mm; in the data set with Proteus vulgaris [5], 13 mm; in the data set with Staphylococcus aureus [14] it was 16 mm; in the data set with Bacillus subtilis [16], 18 mm; in the data set with Escherichia coli [18], 12 mm.
Consider `COc1ccc(/C(Cl)=C/C=C/C(=O)c2ccc(OC)cc2OC)cc1`, for which the MIC in the data set on Staphylococcus aureus [1], in the data set on Proteus vulgaris [8], with Escherichia coli [9], in the data set with Klebsiella pneumoniae [12] and with Bacillus subtilis [13] was 50 µg/mL (≈ 139 µM) in each case. Further, the values for the inhibition at 10 µM with THP-1 [2] and in the data set on THP-1 [15] were 0% and 49%, respectively. The Activity in the data set with PANC-1 [3] was 31%; with NCI-H460 [6] it was 33%; in the data set with ACHN [7], 33%; in the data set on HCT-116 [10] it was 31%; in the data set with THP-1 [11], 0%; in the data set on Calu-1 [17] it was 31%. The zone of inhibition at 100 µg/mL was 14 mm in the data set on Trichoderma viride; 12 mm in the data set on Penicillium chrysogenum; 8 mm in the data set with Candida albicans; 15 mm with Aspergillus niger; 12 mm in the data set on Aspergillus flavus. For the same molecule, the zone of inhibition at 50 µg/mL with Klebsiella pneumoniae [4] worked out at 12 mm; in the data set with Proteus vulgaris [5] it was 15 mm; in the data set on Staphylococcus aureus [14] it was 12 mm; with Bacillus subtilis [16], 20 mm; in the data set on Escherichia coli [18] it was 14 mm.
For the molecule `C[C@@H]1C[C@H]2[C@@H]3CCC4=CC(=O)C=C[C@]4(C)[C@@]3(F)[C@@H](O)C[C@]2(C)[C@@]1(O)C(=O)CO` [DEXAMETHASONE], the results for the inhibition at 1 µM with THP-1 [19] and with THP-1 [21] were 73% and 84%, respectively. Besides, the Activity in the data set with THP-1 [20] is listed as 0%.
As to `CN1CC[C@H](c2c(O)cc(O)c3c(=O)cc(-c4ccccc4Cl)oc23)[C@H](O)C1` [ALVOCIDIB], the Activity was 68% with Calu-1 [22]; 71% with HCT-116 [23]; 75% with PANC-1 [24]; 68% with ACHN [25]; 84% in the data set with NCI-H460 [26].
